{"source": "ChEMBL document CHEMBL4616672", "about": "“Inhibiting Matrix Metalloproteinase-2 Activation by Perturbing Protein-Protein Interactions Using a Cyclic Peptide” (J Med Chem, 2020)", "key": {"[1]": {"target": "T1, 72 kDa type IV collagenase (Homo sapiens, UniProt P08253)", "T1 sequence (P08253 whole entry)": "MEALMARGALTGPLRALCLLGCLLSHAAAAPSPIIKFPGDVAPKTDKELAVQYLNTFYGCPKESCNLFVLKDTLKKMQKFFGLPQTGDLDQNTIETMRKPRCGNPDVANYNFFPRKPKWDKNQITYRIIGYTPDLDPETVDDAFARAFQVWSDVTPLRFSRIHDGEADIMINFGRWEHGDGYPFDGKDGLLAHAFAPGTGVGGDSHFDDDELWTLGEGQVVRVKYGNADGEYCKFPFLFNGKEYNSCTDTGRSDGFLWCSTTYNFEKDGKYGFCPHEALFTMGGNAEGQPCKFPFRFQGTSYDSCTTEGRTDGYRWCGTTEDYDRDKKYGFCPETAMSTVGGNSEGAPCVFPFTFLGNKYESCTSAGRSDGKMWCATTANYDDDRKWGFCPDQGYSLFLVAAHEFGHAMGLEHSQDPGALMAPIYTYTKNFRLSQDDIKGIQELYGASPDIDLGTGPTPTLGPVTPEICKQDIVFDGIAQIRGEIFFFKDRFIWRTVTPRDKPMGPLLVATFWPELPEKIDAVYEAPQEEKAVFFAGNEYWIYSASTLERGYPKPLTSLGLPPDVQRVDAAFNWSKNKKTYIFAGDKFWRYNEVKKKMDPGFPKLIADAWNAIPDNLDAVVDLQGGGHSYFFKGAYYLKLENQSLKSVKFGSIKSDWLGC", "assay": "Binding affinity to N-terminal (His6)-MBP tagged full-length human proMMP2 expressed in Escherichia coli BL21(DE3) RIL assessed as reduction in Rhod-cy(WPHPY binding incubated for 30 mins by fluorescence polarization assay", "procedure,_shortened": "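Competitive fluorescence polarization in PBS. Recombinant tag-free full-length proMMP2 (TEV-cleaved after nickel purification, then ion-exchange and size exclusion) and Rhod-cy(WPHPY) each held at 100 nM, with unlabeled ligand titrated. Read as FP. Triplicate individually prepared samples averaged, reported as mean ± SD. Each experiment repeated at least three times on different days.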"}, "[2]": {"target": "Matrix metalloproteinase-9 (Homo sapiens) (UniProt P14780)", "sequence (P14780 whole entry)": "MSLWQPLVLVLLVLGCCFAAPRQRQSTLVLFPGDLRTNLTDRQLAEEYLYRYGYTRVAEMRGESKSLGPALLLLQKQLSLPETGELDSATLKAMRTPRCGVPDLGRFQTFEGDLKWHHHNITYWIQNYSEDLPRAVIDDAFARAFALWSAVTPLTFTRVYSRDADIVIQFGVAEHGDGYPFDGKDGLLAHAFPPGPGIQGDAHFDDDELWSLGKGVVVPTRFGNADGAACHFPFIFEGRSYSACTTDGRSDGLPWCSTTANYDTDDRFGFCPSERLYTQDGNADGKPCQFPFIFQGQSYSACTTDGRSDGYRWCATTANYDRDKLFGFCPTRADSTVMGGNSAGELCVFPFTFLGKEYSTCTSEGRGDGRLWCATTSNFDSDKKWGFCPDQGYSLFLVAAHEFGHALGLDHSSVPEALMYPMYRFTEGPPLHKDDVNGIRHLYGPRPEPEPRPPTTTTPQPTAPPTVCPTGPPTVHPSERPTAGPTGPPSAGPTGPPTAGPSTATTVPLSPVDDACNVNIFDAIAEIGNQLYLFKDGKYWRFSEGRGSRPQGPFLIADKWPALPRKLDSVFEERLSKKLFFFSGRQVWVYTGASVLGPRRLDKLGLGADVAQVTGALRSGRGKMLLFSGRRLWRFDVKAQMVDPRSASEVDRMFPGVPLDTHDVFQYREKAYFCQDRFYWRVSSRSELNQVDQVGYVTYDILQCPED", "assay": "Inhibition of proMMP9 activation in human WM115 cells assessed as reduction in MMP9 activity at 0.1 nM to 1 uM incubated for 24 hrs using enzyme-specific fluorogenic substrate by fluorescence based assay", "format": "cell-based", "procedure,_shortened": "(§1)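 WM115 cells grown to 80% confluency, then cultured 24 h in serum-free medium containing compound (no-compound control). Medium concentrated and BCA-normalized. 10 μg protein in TNC buffer (pH 7.5) with MMP2- or MMP9-specific fluorogenic substrate (3 μM), incubated 20 min at 37 °C, fluorescence read at Ex 325/Em 393 nm. Triplicates, three repeats.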"}, "[3]": {"target": "T1, 72 kDa type IV collagenase", "assay": "Inhibition of MMP2 in human WM115 cells at 0.1 nM to 1 uM incubated for 5 mins using MMP2-specific fluorogenic substrate by fluorescence based assay", "format": "cell-based", "procedure,_shortened": "(§2)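 WM115 serum-free 24 h conditioned medium, concentrated and normalized by BCA. 10 μg protein in TNC buffer (50 mM Tris, 0.15 M NaCl, 10 mM CaCl2, pH 7.5) with compound in PBS, equilibrated 5 min at 37 °C. MMP2-specific fluorogenic substrate (3 μM) added, 20 min at 37 °C, read at Ex 325/Em 393 nm. For the TIMP2 condition, recombinant TIMP2 (10 μL of 1 μg/μL) added to all mixtures. Triplicates, three repeats.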"}, "[4]": {"target": "T1, 72 kDa type IV collagenase", "assay": "Inhibition of proMMP2 activation in human WM115 cells assessed as reduction in MMP2 activity at 0.1 nM to 1 uM incubated for 24 hrs by gelatin zymography", "format": "cell-based", "procedure,_shortened": "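WM115 cells (600k per well) seeded 8 h in full medium, then 24 h at 37 °C in serum-free medium with compound. Medium concentrated and normalized to 10 μg/mL protein. Run on 7.5% gelatin gel, washed in Triton X-100 buffer, incubated 20 h at 37 °C in CaCl2/ZnCl2 buffer, then Coomassie stained. Three independent experiments.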"}, "[5]": {"system": "Matrix metalloproteinase-2 (Homo sapiens)", "assay": "Inhibition of proMMP2 activation in human WM115 cells assessed as decrease in cell numbers in wound region at 1 nM to 1 uM incubated for 24 hrs by wound-healing scratch assay"}, "[6]": {"target": "T1, 72 kDa type IV collagenase", "assay": "Inhibition of proMMP2 activation in human WM115 cells assessed as reduction in MMP2 protein expression incubated for 24 hrs by Western blot analysis", "format": "cell-based", "procedure,_shortened": "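WM115 cells treated 24 h in serum-free medium with compound (PBS control). Conditioned medium immunoblotted for MMP2 with HRP secondary and chemiluminescent detection. Three independent blots, each with medium from a fresh cell batch.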"}, "[7]": {"target": "T1, 72 kDa type IV collagenase", "assay": "Inhibition of proMMP2 activation in human WM115 cells assessed as reduction in MMP2 activity at 0.1 nM to 1 uM incubated for 24 hrs using enzyme-specific fluorogenic substrate by fluorescence based assay", "format": "cell-based", "procedure,_shortened": "as §1"}, "[8]": {"target": "T1, 72 kDa type IV collagenase", "assay": "Binding affinity to hemopexin domain of proMMP2 in human WM115 cells assessed as inhibition of TIMP2-MMP2 interaction using surface immobilized recombinant TIMP incubated for 1 hr by ELISA based competitive binding assay", "format": "cell-based", "procedure,_shortened": "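His-tagged recombinant TIMP2 (9 pmol/well) captured on Ni-coated wells, blocked with His6 peptide. WM115 serum-free 24 h conditioned medium, concentrated (10 kDa cutoff), mixed with compound in PBS (PBS control) and incubated 1 h at room temperature with shaking. Bound MMP2 detected with anti-MMP2 rabbit mAb, HRP secondary and chemiluminescence. Triplicates averaged, experiment repeated three times.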"}, "[9]": {"target": "T1, 72 kDa type IV collagenase", "assay": "Binding affinity to catalytic domain of proMMP2 in human WM115 cells assessed as reduction in TIMP2-mediated inhibition of MMP2 enzyme activity at 0.1 nM to 1 uM incubated for 5 mins using MMP2-specific fluorogenic substrate by fluorescence based assay", "format": "cell-based", "procedure,_shortened": "as §2"}, "[10]": {"target": "T1, 72 kDa type IV collagenase", "assay": "Binding affinity to of proMMP2 in human WM115 cells assessed as reduction in cell membrane association of proMMP at 10 nM incubated for 15 hrs by immunofluorescence based confocal microscopy", "procedure,_shortened": "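WM115 cells in full medium exposed to 10 nM for 15 h, fixed in 4% paraformaldehyde without permeabilization and blocked in 5% goat serum. Stained overnight at 4 °C with anti-MMP2 (1:500), then Alexa Fluor 594 anti-rabbit (1:2000). Confocal imaging; single-cell intensity quantified over thirty cells per image. Three repeats.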"}, "[11]": {"system": "Matrix metalloproteinase-2 (Homo sapiens)", "assay": "Inhibition of proMMP2 activation in human WM115 cells assessed as decrease in cell invasion at 1 nM to 1 uM incubated for 24 hrs by transwell cell invasion assay"}, "[12]": {"target": "T1, 72 kDa type IV collagenase", "assay": "Binding affinity to […] expressed in Escherichia coli BL21(DE3) RIL incubated for 30 mins by fluorescence polarization assay"}}, "note": "The source made the active and inactive calls. *1 amine or outer side, *2 acyl side, *3 side chain or, on linkers, in order; H or OH if unused. Where a SMILES comes first, the peptide text is derived from it. Bridges are numbered along the chain shown (N, C = ends). Triazole bridges read from a SMILES are 1,4-linked. [ ]: non-standard residue; d: D form. The star is where a group is joined. RhodamineB = CCN(CC)c1ccc2c(-c3ccccc3C(=O)*)c3ccc(=[N+](CC)CC)cc-3oc2c1; Lys(N3) = [N-]=[N+]=NCCCC[C@H](N)C(=O)O; X1 = O=C([C@H](Cc1c[nH]nn1)N[*:1])[*:2]; NMeGABA = CN(CCCC(=O)[*:2])[*:1]; Pra = C#CC[C@H](N)C(=O)O"}
{"smiles": "C[C@@H]1NC(=O)[C@@H](N)Cc2cn(nn2)CCCC[C@@H](C(N)=O)NC(=O)[C@H](Cc2ccc(O)cc2)NC(=O)[C@@H]2CCCN2C(=O)[C@H](Cc2c[nH]cn2)NC(=O)[C@@H]2CCCN2C1=O", "note": "(H-[Pra]APHPY[Lys(N3)]-NH2; triazole 1-7)", "values": [{"measurement": "Activity", "setting": "[1]", "result": "Active"}]}
{"smiles": "C[C@@H]1NC(=O)[C@H](Cc2c[nH]c3ccccc23)NC(=O)[C@@H](N)Cc2cn(nn2)CCCC[C@@H](C(N)=O)NC(=O)[C@H](Cc2ccc(O)cc2)NC(=O)[C@@H]2CCCN2C(=O)[C@H](Cc2c[nH]cn2)NC1=O", "note": "(H-[Pra]WAHPY[Lys(N3)]-NH2; triazole 1-7)", "values": [{"measurement": "Activity", "setting": "[1]", "result": "Active"}]}
{"smiles": "C[C@@H]1NC(=O)[C@@H]2CCCN2C(=O)[C@H](Cc2c[nH]c3ccccc23)NC(=O)[C@@H](N)Cc2cn(nn2)CCCC[C@@H](C(N)=O)NC(=O)[C@H](Cc2ccc(O)cc2)NC(=O)[C@@H]2CCCN2C1=O", "note": "(H-[Pra]WPAPY[Lys(N3)]-NH2; triazole 1-7)", "values": [{"measurement": "Activity", "setting": "[1]", "result": "Active"}]}
{"smiles": "C[C@@H]1NC(=O)[C@H](Cc2c[nH]cn2)NC(=O)[C@@H]2CCCN2C(=O)[C@H](Cc2c[nH]c3ccccc23)NC(=O)[C@@H](N)Cc2cn(nn2)CCCC[C@@H](C(N)=O)NC(=O)[C@H](Cc2ccc(O)cc2)NC1=O", "note": "(H-[Pra]WPHAY[Lys(N3)]-NH2; triazole 1-7)", "values": [{"measurement": "Activity", "setting": "[1]", "result": "Active"}]}
{"smiles": "C[C@@H]1NC(=O)[C@@H]2CCCN2C(=O)[C@H](Cc2c[nH]cn2)NC(=O)[C@@H]2CCCN2C(=O)[C@H](Cc2c[nH]c3ccccc23)NC(=O)[C@@H](N)Cc2cn(nn2)CCCC[C@@H](C(N)=O)NC1=O", "note": "(H-[Pra]WPHPA[Lys(N3)]-NH2; triazole 1-7)", "values": [{"measurement": "Activity", "setting": "[1]", "result": "Active"}]}
{"smiles": "NC(=O)[C@@H]1CCCCn2cc(nn2)C[C@H](N)C(=O)N[C@@H](Cc2c[nH]c3ccccc23)C(=O)N2CCC[C@H]2C(=O)N[C@@H](Cc2c[nH]cn2)C(=O)N2CCC[C@H]2C(=O)N[C@@H](Cc2ccc(O)cc2)C(=O)N1", "note": "(H-[Pra]WPHPY[Lys(N3)]-NH2; triazole 1-7)", "values": [{"measurement": "inhibition", "setting": "[2]", "result": "inactive"}, {"measurement": "inhibition", "setting": "[3]", "result": "inactive"}, {"measurement": "inhibition", "setting": "[4]", "result": "Dose-dependent effect"}, {"measurement": "inhibition", "setting": "[5]", "result": "Active"}, {"measurement": "inhibition", "setting": "[6]", "result": "Dose-dependent effect"}, {"measurement": "inhibition", "setting": "[7]", "result": "Active"}, {"measurement": "Activity", "setting": "[8]", "result": "Active"}, {"measurement": "Activity", "setting": "[9]", "result": "inactive"}, {"measurement": "Activity", "setting": "[10]", "result": "Active"}, {"measurement": "inhibition", "setting": "[11]", "result": "Active"}]}
{"smiles": "NCCCC[C@H](NC(=O)[C@H](Cc1ccc(O)cc1)NC(=O)[C@@H]1CCCN1C(=O)[C@H](Cc1c[nH]cn1)NC(=O)[C@@H]1CCCN1C(=O)[C@H](Cc1c[nH]c2ccccc12)NC(=O)[C@@H](N)Cc1c[nH]nn1)C(N)=O", "note": "(H-[X1]WPHPYK-NH2)", "values": [{"measurement": "inhibition", "setting": "[7]", "result": "inactive"}]}
{"smiles": "CCN(CC)c1ccc2c(-c3ccccc3C(=O)N(C)CCCC(=O)N[C@H]3Cc4cn(nn4)CCCC[C@@H](C(N)=O)NC(=O)[C@H](Cc4ccc(O)cc4)NC(=O)[C@@H]4CCCN4C(=O)[C@H](Cc4c[nH]cn4)NC(=O)[C@@H]4CCCN4C(=O)[C@H](Cc4c[nH]c5ccccc45)NC3=O)c3ccc(=[N+](CC)CC)cc-3oc2c1", "note": "(RhodamineB-[NMeGABA][Pra]WPHPY[Lys(N3)]-NH2; triazole 2-8)", "values": [{"measurement": "Activity", "setting": "[1]", "result": "Active"}, {"measurement": "Kd", "setting": "[12]", "result": 280, "unit": "nM"}]}
